Source: paper PMC9844543 (Nano letters, 2022)

Assay: Critical gelation concentration by vial inversion after addition of PBS
Format: physicochemical
Summary of the method: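 Self-assembling collagen-binding peptide amphiphile filaments were dissolved in water. They were either left unsprayed, sprayed with an atomizer, or emitted from a jet nebulizer as a respirable aerosol. PBS was then added to give 1× PBS, and gelation was judged by vial inversion.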

LRELHLNNN [CBDA]
critical gelation concentration (CGC) (after spraying with an atomizer): 1 mM
critical gelation concentration (CGC) (filaments in water, PBS added to final 1× PBS, not sprayed): ~ 1 mM
